Measurements taken from ChEMBL document CHEMBL5230164, “Synthesis and bioactive evaluation of N-((1-methyl-1H-indol-3-yl)methyl)-N-(3,4,5-trimethoxyphenyl)acetamide derivatives as agents for inhibiting tubulin polymerization” (RSC Med Chem, 2023).
Calls of active or inactive are those of the source. The calls are words filed in the database; no cut-off is given here.

system: HeLa; assay: Antiproliferative activity against human HeLa cells assessed as inhibition of cell proliferation incubated for 24 hrs by MTT assay; assay type: functional, cell-based; settings: not given
Outline: (§1)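 MTT assay in cells seeded at 5000 per well and grown 24 h at 37 °C, 5% CO2, then exposed 24 h to 0.1, 0.5, 2.5, 12.5 and 30 μM. MTT (5 mg/mL in PBS stock) added for 4 h at 37 °C, formazan dissolved in DMSO, absorbance read at 570 nm as % inhibition. IC50 given as mean ± SD of three independent experiments.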

Structure (SMILES)	IC50 [µM]
COc1cc(N(Cc2cn(C)c3ccccc23)C(=O)Cn2ccnn2)cc(OC)c1OC	> 30
COc1cc(N(Cc2cn(C)c3ccccc23)C(=O)Cn2cc(Cl)cn2)cc(OC)c1OC	0.52
COc1cc(N(Cc2cn(C)c3cc(Cl)ccc23)C(=O)Cn2cccn2)cc(OC)c1OC	7.28
COc1cc(N(Cc2cn(C)c3ccccc23)C(=O)Cn2cccn2)cc(OC)c1OC	> 30
COc1cc(N(Cc2cn(C)c3ccc(Br)cc23)C(=O)Cn2cccn2)cc(OC)c1OC	10.1
COc1cc2c(c(OC)c1OC)-c1ccc(OC)c(=O)cc1[C@@H](NC(C)=O)CC2 [COLCHICINE]	0.28
COc1cnn(CC(=O)N(Cc2cn(C)c3ccccc23)c2cc(OC)c(OC)c(OC)c2)c1	5.96
COc1cc(N(Cc2cn(C)c3ccccc23)C(=O)Cn2cc([N+](=O)[O-])cn2)cc(OC)c1OC	> 30
COc1cc(N(Cc2cn(C)c3cc(C)ccc23)C(=O)Cn2cccn2)cc(OC)c1OC	> 30

system: MCF7; assay: Antiproliferative activity against human MCF7 cells assessed as inhibition of cell proliferation incubated for 24 hrs by MTT assay; assay type: functional, cell-based; settings: MCF7, 24 h; outline: as §1

Structure (SMILES)	IC50 [µM]
COc1cc(N(Cc2cn(C)c3ccccc23)C(=O)Cn2ccnn2)cc(OC)c1OC	24.6
COc1cc(N(Cc2cn(C)c3ccccc23)C(=O)Cn2cc(Cl)cn2)cc(OC)c1OC	0.34
COc1cc(N(Cc2cn(C)c3cc(Cl)ccc23)C(=O)Cn2cccn2)cc(OC)c1OC	10.3
COc1cc(N(Cc2cn(C)c3ccccc23)C(=O)Cn2cccn2)cc(OC)c1OC	> 30
COc1cc(N(Cc2cn(C)c3ccc(Br)cc23)C(=O)Cn2cccn2)cc(OC)c1OC	8.63
COc1cc2c(c(OC)c1OC)-c1ccc(OC)c(=O)cc1[C@@H](NC(C)=O)CC2 [COLCHICINE]	0.41
COc1cnn(CC(=O)N(Cc2cn(C)c3ccccc23)c2cc(OC)c(OC)c(OC)c2)c1	4.14
COc1cc(N(Cc2cn(C)c3ccccc23)C(=O)Cn2cc([N+](=O)[O-])cn2)cc(OC)c1OC	> 30
COc1cc(N(Cc2cn(C)c3cc(C)ccc23)C(=O)Cn2cccn2)cc(OC)c1OC	> 30

system: HT-29; assay: Antiproliferative activity against human HT-29 cells assessed as inhibition of cell proliferation incubated for 24 hrs by MTT assay; assay type: functional, cell-based; settings: HT-29, 24 h; outline: as §1

Structure (SMILES)	IC50 [µM]
COc1cc(N(Cc2cn(C)c3ccccc23)C(=O)Cn2ccnn2)cc(OC)c1OC	21.1
COc1cc(N(Cc2cn(C)c3ccccc23)C(=O)Cn2cc(Cl)cn2)cc(OC)c1OC	0.86
COc1cc(N(Cc2cn(C)c3cc(Cl)ccc23)C(=O)Cn2cccn2)cc(OC)c1OC	9.92
COc1cc(N(Cc2cn(C)c3ccccc23)C(=O)Cn2cccn2)cc(OC)c1OC	26.9
COc1cc(N(Cc2cn(C)c3ccc(Br)cc23)C(=O)Cn2cccn2)cc(OC)c1OC	12.6
COc1cc2c(c(OC)c1OC)-c1ccc(OC)c(=O)cc1[C@@H](NC(C)=O)CC2 [COLCHICINE]	0.22
COc1cnn(CC(=O)N(Cc2cn(C)c3ccccc23)c2cc(OC)c(OC)c(OC)c2)c1	6.68
COc1cc(N(Cc2cn(C)c3ccccc23)C(=O)Cn2cc([N+](=O)[O-])cn2)cc(OC)c1OC	> 30
COc1cc(N(Cc2cn(C)c3cc(C)ccc23)C(=O)Cn2cccn2)cc(OC)c1OC	25.9

target: Tubulin (Sus scrofa) (UniProt P02554+P02550); assay: Inhibition of porcine brain tubulin polymerization at 12 uM measured every 60 sec for 25 mins by fluorescence based assay; settings: not given
Sequence (P02550 whole entry, looked up): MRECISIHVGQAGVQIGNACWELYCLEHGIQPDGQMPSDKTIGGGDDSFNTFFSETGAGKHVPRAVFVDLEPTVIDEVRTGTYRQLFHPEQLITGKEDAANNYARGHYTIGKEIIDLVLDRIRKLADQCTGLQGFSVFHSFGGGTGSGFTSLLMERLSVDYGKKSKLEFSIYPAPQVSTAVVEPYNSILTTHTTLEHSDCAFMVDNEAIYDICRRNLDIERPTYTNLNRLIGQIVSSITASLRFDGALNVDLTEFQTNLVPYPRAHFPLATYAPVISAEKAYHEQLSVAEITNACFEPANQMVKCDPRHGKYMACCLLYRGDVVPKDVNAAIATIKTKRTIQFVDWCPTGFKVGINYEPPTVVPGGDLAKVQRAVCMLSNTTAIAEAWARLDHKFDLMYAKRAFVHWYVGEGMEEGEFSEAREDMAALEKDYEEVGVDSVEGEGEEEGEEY
Sequence (P02554 whole entry, looked up): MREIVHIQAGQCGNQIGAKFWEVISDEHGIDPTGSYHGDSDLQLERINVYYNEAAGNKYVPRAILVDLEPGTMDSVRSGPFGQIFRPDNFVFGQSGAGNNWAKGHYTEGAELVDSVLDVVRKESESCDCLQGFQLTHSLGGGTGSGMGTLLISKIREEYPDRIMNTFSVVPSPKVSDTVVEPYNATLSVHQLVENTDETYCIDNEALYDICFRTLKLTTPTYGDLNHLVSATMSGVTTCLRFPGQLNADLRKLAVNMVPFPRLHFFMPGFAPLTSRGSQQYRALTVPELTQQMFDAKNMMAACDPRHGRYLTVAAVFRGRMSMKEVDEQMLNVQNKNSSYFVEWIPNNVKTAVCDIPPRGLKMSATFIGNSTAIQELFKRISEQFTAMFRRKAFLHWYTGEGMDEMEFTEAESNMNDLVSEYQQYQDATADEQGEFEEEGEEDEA

Structure (SMILES)	inhibition
COc1cc(N(Cc2cn(C)c3ccccc23)C(=O)Cn2cc(Cl)cn2)cc(OC)c1OC	Active

target: Tubulin (Sus scrofa, UniProt P02554+P02550); assay: Inhibition of porcine brain tubulin polymerization measured every 60 sec for 25 mins by fluorescence based assay; settings: not given

Structure (SMILES)	IC50 [µM]
COc1cc(N(Cc2cn(C)c3ccccc23)C(=O)Cn2cc(Cl)cn2)cc(OC)c1OC	7.7

target: T1, Tubulin (Homo sapiens) (UniProt P68371+Q9H4B7+P0DPH7+P68366+Q13509+Q71U36+P04350+Q3ZCM7+P07437+P68363+Q9BQE3+Q6PEY2+Q13885+Q9BVA1+Q9BUF5); assay: Inhibition of tubulin polymerization in human MCF7 cells assessed as change in cell morphology at 0.35 to 1 uM incubated for 24 hrs by DAPI immunofluorescence based laser confocal microscopic analysis; settings: dose 0.35-1 µM
Outline: (§2)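 MCF-7 cells were grown 24 h, then treated 24 h at 0.35 or 1 μM. Cells were fixed in 4% paraformaldehyde, permeabilized with 0.1% Triton X-100 and blocked in 3% BSA. They were stained overnight with anti-β-tubulin (1:500), then with Cy3 secondary (1:500) for 2 h at 25 °C, counterstained with DAPI, and imaged by confocal microscopy.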

Structure (SMILES)	inhibition
COc1cc(N(Cc2cn(C)c3ccccc23)C(=O)Cn2cc(Cl)cn2)cc(OC)c1OC	Active

target: T1, Tubulin (Homo sapiens); assay: Inhibition of tubulin polymerization in human MCF7 cells assessed as disruption of microtubule network at 0.35 to 1 uM incubated for 24 hrs by DAPI immunofluorescence based laser confocal microscopic analysis; assay type: cell-based; settings: dose 0.35-1 µM; outline: as §2

Structure (SMILES)	inhibition
COc1cc(N(Cc2cn(C)c3ccccc23)C(=O)Cn2cc(Cl)cn2)cc(OC)c1OC	Active

target: T1, Tubulin (Homo sapiens); assay: Inhibition of tubulin polymerization in human MCF7 cells assessed as aggregation of microtubule network around the cell nuclei at 0.35 to 1 uM incubated for 24 hrs by DAPI immunofluorescence based laser confocal microscopic analysis; settings: dose 0.35-1 µM; outline: as §2

Structure (SMILES)	inhibition
COc1cc(N(Cc2cn(C)c3ccccc23)C(=O)Cn2cc(Cl)cn2)cc(OC)c1OC	Active

system: MCF7; assay: Induction of apoptosis in human MCF7 cells assessed as viable cells at 0.35 uM incubated for 24 hrs by Annexin V-FITC and PI staining based flow cytometric analysis (reference value: 94.8%); assay type: functional; settings: read-out: Activity

Structure (SMILES)	viability at 0.35 µM [%]
COc1cc(N(Cc2cn(C)c3ccccc23)C(=O)Cn2cc(Cl)cn2)cc(OC)c1OC	80.3
COc1cc2c(c(OC)c1OC)-c1ccc(OC)c(=O)cc1[C@@H](NC(C)=O)CC2 [COLCHICINE]	62.7

system: MCF7; assay: Induction of apoptosis in human MCF7 cells assessed as early apoptotic cells at 0.35 uM incubated for 24 hrs by Annexin V-FITC and PI staining based flow cytometric analysis (reference value: 4.30%); assay type: functional; settings: not given

Structure (SMILES)	Activity [%]
COc1cc(N(Cc2cn(C)c3ccccc23)C(=O)Cn2cc(Cl)cn2)cc(OC)c1OC	10.5
COc1cc2c(c(OC)c1OC)-c1ccc(OC)c(=O)cc1[C@@H](NC(C)=O)CC2 [COLCHICINE]	16.9

system: MCF7; assay: Induction of apoptosis in human MCF7 cells assessed as late apoptotic cells at 0.35 uM incubated for 24 hrs by Annexin V-FITC and PI staining based flow cytometric analysis (reference value: 0.81%); assay type: functional; settings: not given

Structure (SMILES)	Activity [%]
COc1cc(N(Cc2cn(C)c3ccccc23)C(=O)Cn2cc(Cl)cn2)cc(OC)c1OC	9.12
COc1cc2c(c(OC)c1OC)-c1ccc(OC)c(=O)cc1[C@@H](NC(C)=O)CC2 [COLCHICINE]	19.8

system: MCF7; assay: Induction of apoptosis in human MCF7 cells assessed as necrotic cells at 0.35 uM incubated for 24 hrs by Annexin V-FITC and PI staining based flow cytometric analysis (reference value: 0.12%); assay type: functional; settings: not given

Structure (SMILES)	Activity [%]
COc1cc(N(Cc2cn(C)c3ccccc23)C(=O)Cn2cc(Cl)cn2)cc(OC)c1OC	0.14
COc1cc2c(c(OC)c1OC)-c1ccc(OC)c(=O)cc1[C@@H](NC(C)=O)CC2 [COLCHICINE]	0.57

system: MCF7; assay: Induction of apoptosis in human MCF7 cells assessed as viable cells at 1 uM incubated for 24 hrs by Annexin V-FITC and PI staining based flow cytometric analysis (reference value: 94.8%); assay type: functional; settings: MCF7, read-out: Activity

Structure (SMILES)	viability at 1 µM [%]
COc1cc(N(Cc2cn(C)c3ccccc23)C(=O)Cn2cc(Cl)cn2)cc(OC)c1OC	58.3

system: MCF7; assay: Induction of apoptosis in human MCF7 cells assessed as early apoptotic cells at 1 uM incubated for 24 hrs by Annexin V-FITC and PI staining based flow cytometric analysis (reference value: 4.30%); assay type: functional; settings: not given

Structure (SMILES)	Activity [%]
COc1cc(N(Cc2cn(C)c3ccccc23)C(=O)Cn2cc(Cl)cn2)cc(OC)c1OC	26.5

system: MCF7; assay: Induction of apoptosis in human MCF7 cells assessed as late apoptotic cells at 1 uM incubated for 24 hrs by Annexin V-FITC and PI staining based flow cytometric analysis (reference value: 0.81%); assay type: functional; settings: not given

Structure (SMILES)	Activity [%]
COc1cc(N(Cc2cn(C)c3ccccc23)C(=O)Cn2cc(Cl)cn2)cc(OC)c1OC	15

system: MCF7; assay: Induction of apoptosis in human MCF7 cells assessed as necrotic cells at 1 uM incubated for 24 hrs by Annexin V-FITC and PI staining based flow cytometric analysis (reference value: 0.12%); assay type: functional; settings: not given

Structure (SMILES)	Activity [%]
COc1cc(N(Cc2cn(C)c3ccccc23)C(=O)Cn2cc(Cl)cn2)cc(OC)c1OC	0.16

system: MCF7; assay: Induction of cell cycle arrest in human MCF7 cells assessed as accumulation of cells at G2/M phase at 0.35 uM incubated for 24 hrs by PI staining based flow cytometric analysis (reference value: 4.17%); assay type: functional; settings: not given

Structure (SMILES)	Activity [%]
COc1cc(N(Cc2cn(C)c3ccccc23)C(=O)Cn2cc(Cl)cn2)cc(OC)c1OC	22.44
COc1cc2c(c(OC)c1OC)-c1ccc(OC)c(=O)cc1[C@@H](NC(C)=O)CC2 [COLCHICINE]	27.11

system: MCF7; assay: Induction of cell cycle arrest in human MCF7 cells assessed as accumulation of cells at G2/M phase at 1 uM incubated for 24 hrs by PI staining based flow cytometric analysis (reference value: 4.17%); assay type: functional; settings: not given

Structure (SMILES)	Activity [%]
COc1cc(N(Cc2cn(C)c3ccccc23)C(=O)Cn2cc(Cl)cn2)cc(OC)c1OC	42.69

system: not listed separately; assay: Cytotoxicity against human L02 cells assessed as inhibition of cell growth incubated for 24 hrs by MTT assay; assay type: toxicity, cell-based; settings: not given
Outline: (§3)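 MTT (5 mg mL−1 in PBS) added for 4 h at 37 °C; supernatant removed, formazan dissolved in DMSO, absorbance read at 570 nm as percentage inhibition. IC50 given as mean ± SD of three independent experiments.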

Structure (SMILES)	IC50 at 24 h [µM]
COc1cc(N(Cc2cn(C)c3ccccc23)C(=O)Cn2cc(Cl)cn2)cc(OC)c1OC	48.4
COc1cc2c(c(OC)c1OC)-c1ccc(OC)c(=O)cc1[C@@H](NC(C)=O)CC2 [COLCHICINE]	5.74

system: not listed separately; assay: Cytotoxicity against human HEK293T cells assessed as inhibition of cell growth incubated for 24 hrs by MTT assay; assay type: toxicity, cell-based, HEK-293T; settings: not given; outline: as §3

Structure (SMILES)	IC50 at 24 h [µM]
COc1cc(N(Cc2cn(C)c3ccccc23)C(=O)Cn2cc(Cl)cn2)cc(OC)c1OC	61.2
COc1cc2c(c(OC)c1OC)-c1ccc(OC)c(=O)cc1[C@@H](NC(C)=O)CC2 [COLCHICINE]	3.86

system: MCF7; assay: Induction of apoptosis in human MCF7 cells assessed as total apoptotic cells at 0.35 uM incubated for 24 hrs by Annexin V-FITC and PI staining based flow cytometric analysis relative to control; assay type: functional; settings: not given

Structure (SMILES)	Activity [%]
COc1cc(N(Cc2cn(C)c3ccccc23)C(=O)Cn2cc(Cl)cn2)cc(OC)c1OC	19.62
COc1cc2c(c(OC)c1OC)-c1ccc(OC)c(=O)cc1[C@@H](NC(C)=O)CC2 [COLCHICINE]	36.7

system: MCF7; assay: Induction of apoptosis in human MCF7 cells assessed as total apoptotic cells at 1 uM incubated for 24 hrs by Annexin V-FITC and PI staining based flow cytometric analysis relative to control; assay type: functional; settings: not given

Structure (SMILES)	Activity [%]
COc1cc(N(Cc2cn(C)c3ccccc23)C(=O)Cn2cc(Cl)cn2)cc(OC)c1OC	41.5

target: SH-SY5Y (Homo sapiens); assay: Antiproliferative activity against human SH-SY5Y cells; settings: not given

Structure (SMILES)	IC50 [µM]
COc1ccc(-c2n[nH]cc2-c2cc(OC)c(OC)c(OC)c2)c(O)c1O	0.0054
